# Screens: PubChem, several laboratories
# Many of the other results were omitted from the sample, so hits are more common in it than they were.
# Ecoli tolC – growth inhibitors of E. coli tolC mutant, primary screen, strain BW25113 ΔtolC::kan, 384-well. AID 573, 2007. OD615. growth inhibition, % at 10 µM (by protocol). 2.2% of 65,000 active;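 active = growth inhibition at or above a cutoff equal to the mean over every tested compound plus 3 SD, cut at about 60% in these data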;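 note: growth measured after 20 h incubation at 37 °C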
#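 Test system: tolC-deleted E. coli BW25113 | Medium: LB with kanamycin 50 µg/mL | Compound dosing: Single concentration, 10 µM final per compound | Schedule: 37 °C, 20 h exposure | Measured by: OD at 615 nm | Evaluation: Percent growth inhibition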
# Cdc25B block – inhibitors of Cdc25B phosphatase catalytic domain, primary screen, biochemical, OMFP fluorescence | M-phase inducer phosphatase 2 (Homo sapiens), P30305 | recombinant Cdc25B, OMFP fluorescence Ex485/Em525 | inhibition, %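 (compounds tested at 10 µM final in the well)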 | 0.1% of 65,000 active | AID 368, 2006; in the data active = inhibition above about 50%
# DUSP1 inh – MKP-1 phosphatase inhibitors, primary screen, biochemical, in vitro | inhibition, %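 (compounds tested at a single concentration somewhere between 10 and 100 µM)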 | Dual specificity protein phosphatase 1 (Homo sapiens), P28562 | 0.15% of 65,000 active | AID 374, 2006 | recombinant MKP-1, OMFP hydrolysis fluorescence;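 active = inhibition above about 50%, limit read from the data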
# E coli WT exp – growth inhibitors of wild-type E. coli, primary screen, strain BW25113, expanded library, OD600. OD600 absorbance. growth inhibition, % at 100 µM. 0.15% of 98,000 active;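 active = growth inhibition above about 50% at one test dose, limit read from the data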;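 note: growth measured after 20 h incubation at 37 °C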
# HePTP inh – inhibitors of human HePTP phosphatase, primary screen, biochemical, absorbance, leukemia target. Tyrosine-protein phosphatase non-receptor type 7 (Homo sapiens), P35236. recombinant HePTP phosphatase activity, OD absorbance. inhibition, % at 20 µM. 0.64% of 110,000 active. AID 521, 2006; in the data active = inhibition above about 50%
# Target sequence (P35236 whole entry, looked up): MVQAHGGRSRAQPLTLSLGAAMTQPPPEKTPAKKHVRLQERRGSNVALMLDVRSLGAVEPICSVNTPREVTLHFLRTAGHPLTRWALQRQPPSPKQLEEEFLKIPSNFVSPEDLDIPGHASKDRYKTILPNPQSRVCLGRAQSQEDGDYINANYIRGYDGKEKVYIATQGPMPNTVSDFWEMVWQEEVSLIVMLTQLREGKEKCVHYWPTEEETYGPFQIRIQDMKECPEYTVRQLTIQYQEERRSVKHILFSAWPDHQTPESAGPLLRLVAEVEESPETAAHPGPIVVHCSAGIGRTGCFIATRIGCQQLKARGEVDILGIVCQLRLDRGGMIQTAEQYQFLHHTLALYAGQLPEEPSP
# MMP-13 inhibitor – human MMP13 inhibitors, primary screen, biochemical, FRET peptide cleavage; AID 570, 2006; inhibition, % at 4 µM; MMP-13 fTHP FRET cleavage, Mca fluorescence; Collagenase 3 (Homo sapiens), P45452; 0.07% of 65,000 active;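 active = inhibition above the mean of compound-free control plate wells plus 3 SD, cut at about 14% in these data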
# A number is an active result; - = inactive; . = not tested or not shown.
SMILES,Ecoli tolC,Cdc25B block,DUSP1 inh,E coli WT exp,HePTP inh,MMP-13 inhibitor
COc1ccc(C(=O)N2CCN(C(c3ccccc3)c3ccccc3)CC2)cc1OC,.,.,.,.,-,.
CN1CCN(c2c(F)cc3c(=O)c(C(=O)O)cn4c3c2SCC4)CC1,100.0,-,-,100.0,-,-
Clc1ccc(CN2CCN(/N=C/C=C\c3ccco3)CC2)cc1,.,.,.,.,-,.
O=C(COn1nnc2ccc(C(F)(F)F)cc21)Nc1nnc(-c2ccccc2)o1,100,-,-,-,-,-
CCCN(CCC)C(=O)CSc1nc2ccccc2c(=O)n1C1CCCC1,77,-,-,-,-,-
N#Cc1c(-c2ccc(Br)cc2)cc(-c2ccco2)c(C#N)c1N,.,.,.,.,100.7,.
CC1=C(C(=O)OC2CCCCC2)C(c2cc3c(cc2[N+](=O)[O-])OCO3)C2=C(CC(C)(C)CC2=O)N1 (centres undefined),.,.,.,.,-,.
CC1=C(C#N)c2nc(N)c(C#N)c(C)c2/C1=C\c1ccc(-c2cccc([N+](=O)[O-])c2)o1,.,.,.,.,-,.
Cc1ccc(/C=C2\SC(=S)N(CC(C)C)C2=O)cc1,.,.,.,.,-,.
C/C(=N\NC(=O)Cc1ccc([N+](=O)[O-])cc1)c1ccc(Br)s1,.,.,.,.,-,.
O=C(COc1ccccc1)NCCCn1ccnc1,.,.,.,.,-,.
N#C/C(=C(/O)COC(=O)CCC1CCCCC1)c1nc2ccccc2[nH]1,-,-,-,-,-,-
Cc1ccc(C)c(S(=O)(=O)C(C#N)c2nc3ccccc3nc2N2CCCC2)c1 (centres undefined),-,-,-,-,-,-
CN1CCN(CC(=O)N2CCn3c4c(c5cc(C6CCCCC6)ccc53)CCCC42)CC1 (centres undefined),100.0,-,-,-,-,-
O=C(OC1CCc2ccccc2C1=O)c1ccccc1O (centres undefined),68,-,-,-,-,-
CCn1cc(C(=O)O)c(=O)c2cc(F)c(N3CCN(C(=O)Nc4ccccc4)CC3)cc21,100.0,-,-,94.0,-,-
COCc1nnc(NC(=O)c2ccc(S(=O)(=O)N(C)C3CCCCC3)cc2)o1,95,-,-,-,-,-
CC(C)N(C(=O)Cn1c(CCCO)nc2ccccc21)c1ccccc1,.,.,.,.,-,.
O=C(c1ccc(Br)o1)N1CCN(c2ccc([N+](=O)[O-])cc2)CC1,.,.,.,.,102.7,.
Cc1ccc(CCNC(=O)c2nnn(-c3cc(C)cc(C)c3)c2N)cc1,-,-,-,-,-,-
Clc1ccc(OCCCNCc2ccccc2)c(Br)c1,.,.,.,68.0,.,.
O=C(Cc1ccc(Br)cc1)c1ccc(O)cc1O,94.9,-,-,59.0,-,-
O=C(Nc1ccccc1)Nc1nnc(-c2cccc(Br)c2)s1,.,.,.,.,-,.
c1ccc(SCc2nc(-c3ccncc3)no2)cc1,-,-,74.1,-,-,-
CC(C)Oc1ccccc1NC(=O)CSc1nnc(-c2cccc(F)c2)n1-c1ccccc1,.,.,.,.,-,.
SMILES,Ecoli tolC,Cdc25B block,DUSP1 inh,E coli WT exp,HePTP inh,MMP-13 inhibitor
Cc1ccc2c(c1)[nH]c1c(N3CCN(Cc4ccc5c(c4)OCO5)CC3)ncnc12,-,-,-,.,-,-
O=c1oc2cc(O)c([N+](=O)[O-])cc2cc1-c1csc(-c2ccc(Cl)cc2)n1,.,.,.,.,-,.
CCCN(CCC)c1nc2ccccc2nc1C(C#N)C(=O)OCCOC (centres undefined),80.2,-,-,-,-,-
CCn1c(SCC(=O)Nc2nc(-c3ccc(C)cc3)cs2)nnc1-c1ccccc1O,84,-,-,-,-,-
c1cncc(-c2csc(NCc3ccco3)n2)c1,-,-,-,-,-,.
CCOC(=O)N1CCC(c2cc(=O)n3[nH]c(-c4ccccc4)cc3n2)CC1,-,-,-,-,-,-
O=C1NC(c2ccccc2)C(C(=O)c2cccs2)C(O)(C(F)(F)F)N1 (centres undefined),-,-,-,-,-,-
[O-][N+]1=c2ccc(Nc3ccccc3)cc2=NC12CCCCC2,90,-,-,-,-,-
Nc1nncn1C(=O)CCCN1C(=O)c2ccccc2C1=O,96.0,-,-,-,-,-
CC(C)c1ccc(N2C(=O)NC(=O)/C(=C/c3ccc(Br)o3)C2=O)cc1,.,.,.,.,102.3,.
CCCCCCCCNc1nc(OC)nc(OC)n1,.,.,.,.,67.5,.
COc1cc(/C=N\N2CCN(Cc3ccc(C)cc3)CC2)cc(Br)c1O,.,.,.,.,77.2,.
O=C(O)c1ccc(/C=C2\SC(=O)N(c3ccc(F)cc3)C2=O)cc1,.,.,.,.,99.8,.
Cc1ccc2nc(-c3ccc(C)c(NC(=O)c4cccc([N+](=O)[O-])c4C)c3)oc2c1,.,.,.,.,-,.
CCOC(=O)c1cn(CC)c2cc(N3CCSCC3)c(F)cc2c1=O,100.0,-,-,-,-,-
CCOc1cc(-c2c(C#N)c(N)nc3c2CCCC3C)ccc1O (centres undefined),86.5,-,-,-,-,-
Cc1ccc2c(c1)c1c3n2CCN(C(=O)CN2CCN(C)CC2)C3CCC1 (centres undefined),-,-,-,-,-,-
CN1C(=O)NC(c2ccc(O)cc2)C(C(=O)c2cccs2)C1(O)C(F)(F)F (centres undefined),-,-,-,80.0,-,-
COc1ccc(-c2nnc(NC(=O)c3ccc(S(=O)(=O)N4CCc5ccccc5C4)cc3)o2)cc1,94.2,-,-,-,-,-
O=C(COc1ccccc1Br)c1ccc(O)cc1O,70.2,-,-,-,-,-
Cc1cccc(N2C(=O)NC(=O)/C(=C/c3ccc(Br)o3)C2=O)c1,.,.,.,.,75.4,.
Cn1c(=O)c2c(nc(N3CCCCCC3)n2Cc2cccc3ccccc23)n(C)c1=O,74.0,-,-,-,-,-
Cc1nonc1NC1(O)C(=O)c2ccccc2C1=O,.,.,.,.,-,.
Cc1ccc(O)c(-c2cc(-c3ccccc3F)[nH]n2)c1,.,.,.,-,.,.
Cc1ccc(C(=O)Oc2ccc(/C=C3\SC(N)=NC3=O)cc2)cc1,.,.,.,.,-,.
SMILES,Ecoli tolC,Cdc25B block,DUSP1 inh,E coli WT exp,HePTP inh,MMP-13 inhibitor
N#CCC(=O)N1CCN(C(c2ccccc2)c2ccccc2)CC1,.,.,.,.,102.7,.
O=S(=O)(NCc1ccc(Cl)cc1)c1ccccc1,.,.,.,.,-,.
CCOC(=O)C1CCCN(c2ncnc3c2cnn3-c2ccc(OC)cc2)C1 (centres undefined),-,-,-,-,-,-
COc1cccc(NC(=O)CCc2nc(-c3ccccc3F)no2)c1,.,.,.,-,.,.
CCN(C1CCCCC1)S(=O)(=O)c1ccc(OC)c(C)c1,91.9,-,-,-,-,-
CC(=O)CC(=O)Nc1ccc(C(C)C)cc1,.,.,.,.,-,.
CCOC(=O)C1=C(C)N=c2s/c(=C/c3ccc(Cl)cc3)c(=O)n2C1c1ccccc1 (centres undefined),.,.,.,.,-,.
O=C(N/N=C/c1c(Br)cc(Br)c(O)c1Br)c1ccccc1[N+](=O)[O-],.,.,.,.,-,.
CCn1cc(C(=O)NCc2ccco2)c(=O)c2cc(S(=O)(=O)N3CCCCCC3)ccc21,-,-,-,-,-,-
CN(C)c1nc(N2CCCCC2)nc(N2CCCCC2)n1,-,-,-,.,-,-
CC(C)Oc1ccccc1NC(=O)c1ccccc1SCc1ccc(F)cc1,.,.,.,.,91.6,.
Cc1ccc(OCC(=O)Nc2ccc(F)c([N+](=O)[O-])c2)cc1,.,.,.,.,-,.
